Bioassay records: PubChem, several laboratories
An excerpt weighted towards active compounds, which were near 2.6% of everything screened.
proCasp3 act – procaspase-3 (human) activation; P42574; recombinant procaspase-3 D3A, Ac-DEVD-pNA absorbance 405 nm; activation, % at 8.5 µM; 0.11% of 330,000 active;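 active means activation above the mean of all tested compounds plus 3 SD, cut at about 21% in these data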;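 further: 0% = DMSO alone and 100% = DMSO wells spiked with extra 5 µM PC-3 D3A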
Target sequence (P42574 whole entry D9A/D28A/D175A): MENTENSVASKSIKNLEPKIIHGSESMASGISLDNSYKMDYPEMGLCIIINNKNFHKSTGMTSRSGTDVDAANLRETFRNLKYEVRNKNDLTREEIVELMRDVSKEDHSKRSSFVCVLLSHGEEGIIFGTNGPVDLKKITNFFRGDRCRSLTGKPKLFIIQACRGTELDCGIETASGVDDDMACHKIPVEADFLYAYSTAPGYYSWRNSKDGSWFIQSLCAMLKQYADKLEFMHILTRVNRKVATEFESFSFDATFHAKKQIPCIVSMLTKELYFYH
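System: Procaspase-3 D3A mutant. Medium: Zinc-free 300 mM NaCl, 50 mM HEPES, 0.01% Triton X-100. Schedule: 1 h preincubation plus 2 h reaction at 25 °C. Measured by: 405 nm absorbance of p-nitroaniline, reads at 0 and 120 min. Read-out: percent activation relative to control range.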
proCasp7 act – activates human procaspase-7, counter-screen for procaspase-3 activators; P55210; recombinant procaspase-7, Ac-DEVD-pNA absorbance 405 nm; D23A/D198A/D206A triple mutant, cannot self-cleave; scale: DMSO 0, 5 µM enzyme 100; activation, % at 8.5 µM; 0.093% of 330,000 active; AID 463210;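 active means percent activation above the screen-wide mean plus 3 SD, cut at about 25% in these data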
Target sequence (P55210 whole entry D23A/D198A/D206A): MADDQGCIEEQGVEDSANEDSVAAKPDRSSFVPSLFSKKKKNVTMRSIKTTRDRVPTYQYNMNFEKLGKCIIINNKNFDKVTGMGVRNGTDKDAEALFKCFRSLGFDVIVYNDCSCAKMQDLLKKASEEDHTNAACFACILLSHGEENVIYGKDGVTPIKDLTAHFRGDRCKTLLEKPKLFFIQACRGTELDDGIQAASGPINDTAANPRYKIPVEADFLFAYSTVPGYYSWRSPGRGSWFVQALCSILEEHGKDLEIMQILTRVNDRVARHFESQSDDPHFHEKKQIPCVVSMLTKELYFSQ
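Assay system: Uncleavable procaspase-7 mutant enzyme / Input: 2 µM procaspase-7 mutant as dispensed / Dosing: single nominal 8.5 µM compound dose, 0.8% DMSO final / Timing: 1 h enzyme–compound preincubation and 2 h substrate reaction, both 25 °C / Detection: p-Nitroaniline absorbance at 405 nm, read at 0 and 120 min / Replication: singlicate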
PolyA inh – yeast polyadenylation inhibition; S. cerevisiae SKY197-pL101 polyadenylation reporter, beta-gal luminescence; efflux-impaired pdr1/pdr3 knockout yeast; score 100 = 6 SD above DMSO; activity score, % at 12 µM; 0.02% of 300,000 active;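 active means lowest replicate activity score at least 50, where 100 means six control SD above control mean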;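 further: yeast exposed to compound for 9 h at 30 °C; higher score means more reporter readthrough which indicates perturbed polyadenylation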
AHR activator – human AHR activation; AID 2796; AHR-responsive luciferase reporter cells, luminescence; 2.5% of 320,000 active; P35869; activation, % at 5 µM; in the data active means activation above about 47%;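 further: 0% = vehicle wells and 100% = reference agonist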
* = called active by the depositor; nt = not tested or not shown.

SMILES | proCasp3 act | proCasp7 act | PolyA inh | AHR activator
O=C(/C=C/c1ccc2c(c1)OCO2)Nc1cccnc1 | 8 | 5 | 9 | 56*
COc1cc(SC)ccc1C(=O)OCC(=O)N1CCCC1 | -3 | 5 | -2 | 0
COc1ccc(N(C(C)=O)c2nc(C)cc(C)c2C#N)c(OC)c1 | 3 | 0 | 0 | 78*
N#Cc1ccccc1CSc1nc2ccc(NC(=O)c3ccccc3C(=O)O)cc2s1 | 5 | 6 | -14 | 50*
CN(C)C(=S)N=Nc1[nH]c2ccccc2c1O | -4 | -6 | -15 | 64*
O=C(Nc1nc2c(F)c(F)c(F)cc2s1)c1ccco1 | 1 | 7 | -1 | 2
Cc1cc(C)nc(N/N=C/c2ccccc2)n1 | -8 | -4 | 17 | 4
CC1(C)COC(/C=C/c2ccc([N+](=O)[O-])cc2)=N1 | -1 | 14 | -5 | 50*
CCc1cc2c(Nc3ccc(O)cc3)nc(C)nc2s1 | -2 | 3 | -3 | 79*
[O-][n+]1onc2c1CCc1nnccc1-2 | 5 | 6 | 5 | 4
O=[N+]([O-])c1ccc(Cc2cncc(O)c2)cc1 | nt | nt | -13 | nt
CCN1CCC2(CC1)C(C#N)=C(N)Oc1c2sc2nc(C)cc(C)c12 | -14 | -11 | 0 | 63*
Cc1ccc(NC(=O)/C=C2\NC(=O)CS2)cc1 | 0 | 5 | 4 | 61*
Cc1ccc(-c2csc(NCCc3nc4cc(Cl)c(Cl)cc4n3CCCO)n2)cc1 | -9 | -7 | -3 | 18
CCc1noc(C)c1C(=O)OCC(=O)Nc1nc(-c2ccc(F)c(F)c2)cs1 | -5 | 6 | nt | 2
CCN1CCN(C(C)CCc2ccccc2)CC1 (stereo not drawn) | 14 | 11 | -7 | -1
Cn1c(=O)c(=O)n(C)c2cc(N3CCCC3)c(NS(=O)(=O)c3ccc(Cl)cc3)cc21 | -2 | -3 | 16 | 1
Cc1ccc(-c2cc3nc(-c4ccccc4)cc(N4CCC5(CC4)OCCO5)n3n2)cc1 | -25 | -25 | 16 | 11
O=C(Nc1ccccc1)c1sccc1Oc1ccc([N+](=O)[O-])cc1F | -2 | -6 | -23 | -1
O=C(CSc1nnc(-c2ccco2)o1)c1ccc(O)cc1O | -8 | -8 | 11 | -1
Nc1nc2ccccc2n1C(=O)c1cccs1 | 10 | 17 | -1 | 52*
O=C(Nc1ccc(Cl)cc1)N1CCc2ccccc2C1 | -4 | -6 | 3 | 63*
CC(C)c1ccc(N=C2N=C(N)c3ccccc32)cc1 | -5 | 1 | 16 | 48*
CCc1nonc1NC(=O)c1oc2ccc(F)cc2c1C | 5 | 3 | 19 | 61*
Cc1cc(Cl)ccc1C(=O)C1CCCN(C(=O)c2snnc2C)C1 (stereo not drawn) | 3 | 9 | 55* | 1
SMILES | proCasp3 act | proCasp7 act | PolyA inh | AHR activator
Cc1sc2nc(CSc3nc4ccccc4s3)[nH]c(=O)c2c1C | -5 | -3 | 14 | 14
Cc1ccc(C(=O)c2no[n+]([O-])c2C(=O)c2ccc(C)cc2)cc1 | -17 | 9 | 100* | 3
O=C(CCN1C(=O)C2CC=CCC2C1=O)Nc1cccc(Cl)c1 (stereo not drawn) | -3 | -4 | 13 | -5
CCOc1[nH]n(-c2ccccc2)c(=O)c1C=NCC(=O)OC | 7 | -9 | 14 | 8
Cn1c(N)c(-c2nc3cccnc3n2C)sc1=S | 4 | -13 | -17 | 51*
O=C(Nc1cc2c3c(c1)CC(=O)N3CCC2)c1ccc(F)cc1 | 13 | 5 | 16 | 47*
Cc1cc(-n2c(SCC(=O)NCc3cccs3)nc3n[nH]c(C)c3c2=N)ccc1Cl | -4 | 12 | 10 | 70*
COc1cc2c(cc1OC)C(C)N(C(=O)[C@@H](NC(=O)c1ccccc1)C(C)C)CC2 (stereo partly drawn) | 3 | 8 | 0 | 1
Nc1c(-c2ccccc2)n[nH]c1-c1ccccc1 | 0 | -3 | -91 | 134*
COc1ccc(-c2noc(-c3ccccc3F)n2)cc1 | -2 | -1 | 1 | 48*
Cc1noc(C)c1CSCC(=O)Nc1nc2c(F)cc(F)cc2s1 | -6 | -10 | nt | 37
COc1cc(OC)c(OC)cc1/C=N/Nc1ncnc2c1[nH]c1ccccc12 | 0 | -5 | -4 | 36
Cc1ccc(NCC(=O)N/N=C\c2ccc[nH]2)cc1 | -3 | 4 | -10 | 62*
CCOc1ccc(NC(=O)COc2ccc(C(=O)NCC3CCCO3)cc2OC)cc1 (stereo not drawn) | -2 | 7 | nt | 3
COc1cc2c(cc1OC)-c1c(OC)c(OC)cc3ccnc(c13)C2=O | -5 | 7 | 8 | 48*
COc1ccc(/C=N/Nc2ccc([N+](=O)[O-])cc2)cc1O | -7 | -17 | -46 | 7
Cc1cc(/C=C2/C(=O)N(C)C(=S)N2C)ccc1N1CCCC1 | 0 | -4 | 11 | 63*
CSc1nc2sc3c(c2c(=O)[nH]1)CCC(C)C3 (stereo not drawn) | 4 | 9 | -14 | 69*
COC(=O)N/N=C/c1c[nH]c2ccccc12 | -3 | 1 | -9 | 7
Cc1cc(C)cc(N=c2c([N+](=O)[O-])nn(-c3cccc(Cl)c3)n2O)c1 | -3 | -5 | -31 | 69*
O=C(Nc1ccc(-c2nc3ccccc3o2)cc1)c1ccc(N2CCOCC2)c([N+](=O)[O-])c1 | -5 | 3 | -11 | 54*
Cc1ccc(S(=O)(=O)Nc2cc3c(C(=O)Nc4ccccc4)c(C)oc3c3ccccc23)cc1 | -1 | -1 | -3 | 64*
Cc1ccsc1C1Nc2ccccc2-c2nc3ccccc3n21 (stereo not drawn) | 4 | 7 | -20 | 82*
CCCn1c(SCC(=O)NC2CCCCC2)nnc1-c1ccncc1 | 0 | -3 | 22 | 3
C#CCn1cc(/C=N/Nc2nc3ccccc3[nH]2)c2ccccc21 | 9 | -5 | 8 | 127*
SMILES | proCasp3 act | proCasp7 act | PolyA inh | AHR activator
CNC[C@H]1Oc2c(NS(=O)(=O)c3cccs3)cccc2C(=O)N([C@H](C)CO)C[C@@H]1C | 4 | -3 | nt | -2
COc1ccc(CN(C(=O)c2snc(C(N)=O)c2N)C(C(=O)NC2CCCC2)c2cc(OC)ccc2OC)cc1 (stereo not drawn) | -10 | -4 | 3 | 7
COc1ccc(OC)c(NC(=O)c2cc3ccccc3o2)c1 | -5 | -22 | -12 | 61*
COc1ccc(CNC(=O)COC(=O)c2ccc(S(=O)(=O)N3CCOCC3)cc2)cc1 | 8 | 4 | nt | -1
COc1ccc(S(=O)(=O)N(C)CC(=O)Nc2ccc3c(c2)OCO3)cc1 | -4 | 6 | 7 | 6
COC(=O)C(Cc1c[nH]c2ccccc12)NC(=O)c1cncc(Br)c1 (stereo not drawn) | -5 | -4 | 20 | 44
O=C(Nc1ccc(F)cc1F)Nc1csc2ccccc12 | -4 | 3 | -3 | 51*
COc1cccc(Nc2nc(-c3ccc(O)cc3)cs2)c1 | -9 | -16 | -12 | 54*
N#CC1=C(N)Oc2c(ccc3ccccc23)C1c1cccs1 (stereo not drawn) | -2 | 6 | -21 | 39
CCC(C)C(NC(=O)C1CCC(C)CC1)C(=O)Nc1ccc(OC)cc1 (stereo not drawn) | 1 | -4 | 1 | -2
O=C(CC(=O)Nc1cccc(Cl)c1)N/N=C\c1ccccc1 | 2 | 14 | -5 | 2
Nc1nc(NCCCN2CCOCC2)nc(Nc2ccc(Cl)cc2)c1[N+](=O)[O-] | 3 | 13 | -6 | 74*
CCn1c(SCc2nc3ccccc3c(=O)[nH]2)nc2ccccc2c1=O | -8 | 13 | -4 | 67*
